From ChEMBL document CHEMBL1287798, “3,5-disubstituted pyranone analogues of highly antifungally active furanones: conversion of biological effect from antifungal to cytostatic” (Bioorg Med Chem Lett, 2010) come the findings set out here.

Broadly, the IC50 is the concentration needed to halve the response being measured. The low end stands for inhibition by little substance, the high end for a need for much substance. For orientation: MIC means the smallest concentration in the dilution series that meets the test's criterion for growth inhibition.

Active and inactive are the calls of the source.

The subject of experiment [1] is HT-29. Put plainly: Growth inhibition of human HT-29 cells. It counts as functional, cell-based.
Experiment [2] relates to Trichophyton mentagrophytes. Put plainly: Antifungal activity against Trichophyton mentagrophytes 445 by microdilution method. The format is functional.
Experiment [3] concerns Aspergillus fumigatus. Put plainly: Antifungal activity against Aspergillus fumigatus 231 by microdilution method. The format is functional.
Experiment [4] has as its system L1210. Put plainly: Growth inhibition of mouse L1210 cells. It counts as functional, cell-based.
For experiment [5], the system named is Trichosporon beigelii. As to the kind of experiment: Antifungal activity against Trichosporon beigelii 1188 by microdilution method. It counts as functional. Background: Broth dilution looks for growth in wells or tubes with falling amounts of substance.
Experiment [6] concerns Pichia kudriavzevii. Put plainly: Antifungal activity against Candida krusei ATCC 6258 by microdilution method. The format is functional.
Experiment [7] deals with Nannizzia gypsea. As to the kind of experiment: Antifungal activity against Microsporum gypseum by microdilution method. It counts as functional.
In experiment [8] the test system is Pichia kudriavzevii. As to the kind of experiment: Antifungal activity against Candida krusei E28 by microdilution method. The format is functional.
Experiment [9] relates to Lichtheimia corymbifera. As to the kind of experiment: Antifungal activity against Absidia corymbifera 272 by microdilution method. It counts as functional.
In experiment [10] the test system is Nakaseomyces glabratus. Put plainly: Antifungal activity against Candida glabrata 20/I by microdilution method. The format is functional.
The subject of experiment [11] is Clavispora lusitaniae. Put plainly: Antifungal activity against Clavispora lusitaniae 2446/I by microdilution method.
The test system of experiment [12] is Candida albicans. Put plainly: Antifungal activity against Candida albicans ATCC 44859 by microdilution method. It counts as functional.
The subject of experiment [13] is Candida tropicalis. As to the kind of experiment: Antifungal activity against Candida tropicalis 156 by microdilution method. It counts as functional.
The test system of experiment [14] is Candida parapsilosis. As to the kind of experiment: Antifungal activity against Candida parapsilosis ATCC 22019 by microdilution method. The note with it: Lodderomyces parapsilosis. It counts as functional.
In experiment [15] the test system is Candida albicans. Put plainly: Antifungal activity against Candida albicans ATCC 90028 by microdilution method. It counts as functional.
Experiment [16] has as its system CCRF-CEM. As to the kind of experiment: Growth inhibition of human CCRF-CEM cells at 10 umol/L. It counts as functional, cell-based. The method in brief: (§1)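 Single-concentration cytostatic screen at 10 µmol L⁻¹ on mouse lymphocytic leukemia L1210 (ATCC CCL 219), human acute lymphoblastic leukemia CCRF-CEM T lymphoblastoid cells (ATCC CCL 119), human promyelocytic leukemia HL-60 (ATCC CCL 240) and human cervix carcinoma HeLa S3 (ATCC CCL 2.2).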

For experiment [17], the system named is HL-60. Put plainly: Growth inhibition of human HL60 cells at 10 umol/L. The format is functional, cell-based. The method in brief:
as §1

In experiment [18] the test system is HeLa S3. As to the kind of experiment: Growth inhibition of human HeLaS3 cells at 10 umol/L. It counts as functional, cell-based. The method in brief: as §1
The subject of experiment [19] is L1210. As to the kind of experiment: Growth inhibition of mouse L1210 cells at 10 umol/L. It counts as functional, cell-based. The method, boiled down:
as §1

Consider `CC(=O)OCC1C=C(c2ccc(Cl)c(Cl)c2)C(=O)OC1` (centres undefined), for which the values for the IC50 in experiment [1] and in [4] were 2.45 µM and 7.3 µM, respectively. In addition, the MIC in experiment [2], in [3], in [5], in [6], in [7] and in [8] was no less than 62.5 µM throughout. For the same molecule, the MIC in [9], in [10], in [11], in experiment [12], in experiment [13] and in experiment [14] was no less than 62.5 µM in each case. The MIC in experiment [15] is no less than 62.5 µM.

For the molecule `O=C1OCC(CO)C=C1c1ccc(Cl)c(Cl)c1` (centres undefined), the inhibition result in experiment [16], in [17], in experiment [18] and in [19] was “inactive” each time.
